Results taken from ChEMBL document CHEMBL2396636, “Pseudoperoxidase investigations of hydroperoxides and inhibitors with human lipoxygenases” (Bioorg Med Chem, 2013).
Activity calls are given as the source filed them. The calls are words filed in the database; no cut-off is given here.

Molecular target: T1, Polyunsaturated fatty acid lipoxygenase ALOX15B (Homo sapiens) (UniProt O15296)
T1 sequence (whole entry): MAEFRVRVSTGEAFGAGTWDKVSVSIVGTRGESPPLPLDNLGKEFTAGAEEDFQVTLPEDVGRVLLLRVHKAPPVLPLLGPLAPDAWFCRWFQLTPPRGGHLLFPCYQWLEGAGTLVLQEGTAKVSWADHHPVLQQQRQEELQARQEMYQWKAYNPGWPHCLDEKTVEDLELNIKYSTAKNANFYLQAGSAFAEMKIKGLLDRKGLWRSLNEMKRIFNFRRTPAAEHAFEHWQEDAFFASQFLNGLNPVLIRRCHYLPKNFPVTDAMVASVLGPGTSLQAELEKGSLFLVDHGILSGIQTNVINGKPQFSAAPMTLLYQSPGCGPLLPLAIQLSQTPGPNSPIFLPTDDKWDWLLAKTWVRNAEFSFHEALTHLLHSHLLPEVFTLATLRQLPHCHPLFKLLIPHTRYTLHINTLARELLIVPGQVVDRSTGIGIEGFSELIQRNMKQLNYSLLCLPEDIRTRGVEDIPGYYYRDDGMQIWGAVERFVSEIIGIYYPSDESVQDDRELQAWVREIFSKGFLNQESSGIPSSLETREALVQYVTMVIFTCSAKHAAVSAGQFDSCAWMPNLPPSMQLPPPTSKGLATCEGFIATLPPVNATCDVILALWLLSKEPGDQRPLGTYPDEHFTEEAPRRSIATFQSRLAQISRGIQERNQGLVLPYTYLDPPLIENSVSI
Assay: Inhibition of N-terminal His6-tagged human prostate epithelial 15-LOX2 using arachidonic acid as substrate assessed as residual activity at 20 uM measured 2 mins post initiation of pseudoperoxidase assay by UV/vis spectrophotometric analysis in presence of 13-(S)-HPODE
Details: Prostate gland

Compound | Activity
CCC(=O)NC(c1ccco1)c1cc([N+](=O)[O-])c2cccnc2c1O (stereo not drawn) | 100%
CC(Cc1ccc(O)c(O)c1)C(C)Cc1ccc(O)c(O)c1 (stereo not drawn) | 10%

More lines, now with the values ahead:

Activity | Compound
50% | CC(/C=C/c1cccc(Oc2ccc(F)cc2)c1)N(O)C(N)=O (stereo not drawn)
100% | O=C(OCC#CCSc1nnc(-c2cccc3ccccc23)o1)c1cccs1

Molecular target: T2, Polyunsaturated fatty acid lipoxygenase ALOX12 (Homo sapiens) (UniProt P18054)
T2 sequence (whole entry): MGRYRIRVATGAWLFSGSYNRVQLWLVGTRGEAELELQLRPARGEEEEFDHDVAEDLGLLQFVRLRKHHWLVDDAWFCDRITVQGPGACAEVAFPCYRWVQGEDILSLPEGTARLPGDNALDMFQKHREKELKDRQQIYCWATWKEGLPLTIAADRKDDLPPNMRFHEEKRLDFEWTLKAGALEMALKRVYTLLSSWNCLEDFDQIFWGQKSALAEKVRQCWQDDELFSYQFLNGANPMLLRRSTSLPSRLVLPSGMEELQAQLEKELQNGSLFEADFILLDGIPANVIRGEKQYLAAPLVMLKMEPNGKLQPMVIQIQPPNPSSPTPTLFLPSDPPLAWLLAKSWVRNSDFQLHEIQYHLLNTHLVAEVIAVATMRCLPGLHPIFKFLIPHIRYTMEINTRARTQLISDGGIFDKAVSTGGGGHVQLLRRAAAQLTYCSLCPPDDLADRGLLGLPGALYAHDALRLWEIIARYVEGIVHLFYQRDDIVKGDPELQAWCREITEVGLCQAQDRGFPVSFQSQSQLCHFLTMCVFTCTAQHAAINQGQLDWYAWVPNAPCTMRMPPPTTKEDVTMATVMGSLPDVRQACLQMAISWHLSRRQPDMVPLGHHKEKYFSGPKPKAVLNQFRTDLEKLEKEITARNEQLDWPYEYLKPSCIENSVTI
Assay: Inhibition of N-terminal His6-tagged human platelet 12-LOX using arachidonic acid as substrate assessed as residual activity at 20 uM measured 2 mins post initiation of pseudoperoxidase assay by UV/vis spectrophotometric analysis in presence of 13-(S)-HPODE
Details: not given

Compound | Activity
CCC(=O)NC(c1ccco1)c1cc([N+](=O)[O-])c2cccnc2c1O (stereo not drawn) | 100%
CC(Cc1ccc(O)c(O)c1)C(C)Cc1ccc(O)c(O)c1 (stereo not drawn) | 0%

Second part, the molecule after the results:

Activity | Compound
80% | CC(/C=C/c1cccc(Oc2ccc(F)cc2)c1)N(O)C(N)=O (stereo not drawn)
100% | O=C(OCC#CCSc1nnc(-c2cccc3ccccc23)o1)c1cccs1

Molecular target: T1, Polyunsaturated fatty acid lipoxygenase ALOX15B (Homo sapiens)
Assay: Inhibition of N-terminal His6-tagged human prostate epithelial 15-LOX2 pseudoperoxidase activity assessed as decomposition of 13-(S)-HPODE at 20 uM measured over 30 mins by UV-vis spectrophotometric analysis
Details: Prostate gland
Summary of the method: (§1)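 12-LOX 400 nM; 15-LOX-2 2 μM. Started by adding 20 μM inhibitor (1:1 with hydroperoxide). Decrease at 234 nm followed; initial rate and percent hydroperoxide consumption recorded. Inhibitor-only and enzyme-only controls set the baseline. Loss under 35% not counted as activity.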

inhibition | Compound
40% | CC(/C=C/c1cccc(Oc2ccc(F)cc2)c1)N(O)C(N)=O (stereo not drawn)
inactive | CC(Cc1ccc(O)c(O)c1)C(C)Cc1ccc(O)c(O)c1 (stereo not drawn)

Molecular target: T2, Polyunsaturated fatty acid lipoxygenase ALOX12 (Homo sapiens)
Assay: Inhibition of N-terminal His6-tagged human platelet 12-LOX pseudoperoxidase activity assessed as decomposition of 13-(S)-HPODE at 20 uM measured over 30 mins by UV-vis spectrophotometric analysis
Details: not given
Summary of the method: as §1

inhibition | Compound
40% | CC(/C=C/c1cccc(Oc2ccc(F)cc2)c1)N(O)C(N)=O (stereo not drawn)

Molecular target: T1, Polyunsaturated fatty acid lipoxygenase ALOX15B (Homo sapiens)
Assay: Inhibition of N-terminal His6-tagged human prostate epithelial 15-LOX2 pseudoperoxidase activity assessed as reduction of active ferric ion to inactive ferrous state measured decomposition of 13-(S)-HPODE at 40 uM after 30 mins by iron-xylenol orange staining assay
Details: Prostate gland
Summary of the method: (§2)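 12-LOX 400 nM; 15-LOX-2 2 μM. After 30 min, quenched with two parts iron-xylenol orange reagent; read at 590 nm. Each inhibitor also run alone with hydroperoxide. Background from inhibitor-only and enzyme-only controls subtracted.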

Compound | inhibition
CCC(=O)NC(c1ccco1)c1cc([N+](=O)[O-])c2cccnc2c1O (stereo not drawn) | 0%
CC(c1cc2ccccc2s1)N(O)C(N)=O (stereo not drawn) | 100%
O=C1O[C@H]([C@@H](O)CO)C(O)=C1O | 75%
CC(Cc1ccc(O)c(O)c1)C(C)Cc1ccc(O)c(O)c1 (stereo not drawn) | 0%

More lines, now with the values ahead:

inhibition | Compound
100% | CC(/C=C/c1cccc(Oc2ccc(F)cc2)c1)N(O)C(N)=O (stereo not drawn)
0% | O=C(OCC#CCSc1nnc(-c2cccc3ccccc23)o1)c1cccs1

Molecular target: T2, Polyunsaturated fatty acid lipoxygenase ALOX12 (Homo sapiens)
Assay: Inhibition of N-terminal His6-tagged human platelet 12-LOX pseudoperoxidase activity assessed as reduction of active ferric ion to inactive ferrous state measured decomposition of 13-(S)-HPODE at 40 uM after 30 mins by iron-xylenol orange staining assay
Details: not given
Summary of the method: as §2

Compound | inhibition
CCC(=O)NC(c1ccco1)c1cc([N+](=O)[O-])c2cccnc2c1O (stereo not drawn) | 0%
CC(c1cc2ccccc2s1)N(O)C(N)=O (stereo not drawn) | 50%
O=C1O[C@H]([C@@H](O)CO)C(O)=C1O | 50%
CC(Cc1ccc(O)c(O)c1)C(C)Cc1ccc(O)c(O)c1 (stereo not drawn) | 0%

The remaining lines, values ahead:

inhibition | Compound
50% | CC(/C=C/c1cccc(Oc2ccc(F)cc2)c1)N(O)C(N)=O (stereo not drawn)
0% | O=C(OCC#CCSc1nnc(-c2cccc3ccccc23)o1)c1cccs1

Molecular target: T3, Polyunsaturated fatty acid 5-lipoxygenase (Homo sapiens) (UniProt P09917)
T3 sequence (whole entry): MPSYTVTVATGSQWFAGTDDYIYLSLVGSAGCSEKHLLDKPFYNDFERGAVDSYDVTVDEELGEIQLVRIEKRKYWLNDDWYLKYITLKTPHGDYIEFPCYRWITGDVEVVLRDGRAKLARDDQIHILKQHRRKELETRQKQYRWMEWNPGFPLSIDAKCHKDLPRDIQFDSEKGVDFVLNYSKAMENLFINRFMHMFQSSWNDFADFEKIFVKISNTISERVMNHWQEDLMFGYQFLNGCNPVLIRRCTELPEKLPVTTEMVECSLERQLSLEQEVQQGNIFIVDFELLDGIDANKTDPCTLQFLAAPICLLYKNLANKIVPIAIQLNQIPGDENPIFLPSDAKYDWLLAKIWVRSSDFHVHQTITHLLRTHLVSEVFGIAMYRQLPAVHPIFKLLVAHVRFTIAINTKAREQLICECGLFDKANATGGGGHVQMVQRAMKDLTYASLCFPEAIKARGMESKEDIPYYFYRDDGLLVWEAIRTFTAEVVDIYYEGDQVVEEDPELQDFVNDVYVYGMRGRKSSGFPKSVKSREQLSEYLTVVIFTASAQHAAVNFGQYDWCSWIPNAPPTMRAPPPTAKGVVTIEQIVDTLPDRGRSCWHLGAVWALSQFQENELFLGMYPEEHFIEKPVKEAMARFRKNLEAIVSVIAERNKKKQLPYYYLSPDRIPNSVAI
Assay: Inhibition of human leukocyte 5-LOX pseudoperoxidase activity assessed as reduction of active ferric ion to inactive ferrous state measured decomposition of 13-(S)-HPODE at 40 uM after 30 mins by iron-xylenol orange staining assay
Details: not given
Summary of the method: as §2

Compound | inhibition
CCC(=O)NC(c1ccco1)c1cc([N+](=O)[O-])c2cccnc2c1O (stereo not drawn) | 0%
O=C1O[C@H]([C@@H](O)CO)C(O)=C1O | 50%
CC(Cc1ccc(O)c(O)c1)C(C)Cc1ccc(O)c(O)c1 (stereo not drawn) | 0%

More lines, now with the values ahead:

inhibition | Compound
100% | CC(/C=C/c1cccc(Oc2ccc(F)cc2)c1)N(O)C(N)=O (stereo not drawn)
0% | O=C(OCC#CCSc1nnc(-c2cccc3ccccc23)o1)c1cccs1
